In PMC9137328 (Bioorganic chemistry, 2020):
“Also recorded” adds a separate entry of the source. Read-outs that look alike come from different tables or passages of the source. Values belong to the compound of their own block, whether it stands above or below them.

Columns and labels:
ERRα [1] = target: T1, ERRα (Homo sapiens, UniProt P11474); assay: Cell-based; settings: for ERRα activity (in words): HEK293 co-transfection luciferase
T1 sequence (P11474 1-423): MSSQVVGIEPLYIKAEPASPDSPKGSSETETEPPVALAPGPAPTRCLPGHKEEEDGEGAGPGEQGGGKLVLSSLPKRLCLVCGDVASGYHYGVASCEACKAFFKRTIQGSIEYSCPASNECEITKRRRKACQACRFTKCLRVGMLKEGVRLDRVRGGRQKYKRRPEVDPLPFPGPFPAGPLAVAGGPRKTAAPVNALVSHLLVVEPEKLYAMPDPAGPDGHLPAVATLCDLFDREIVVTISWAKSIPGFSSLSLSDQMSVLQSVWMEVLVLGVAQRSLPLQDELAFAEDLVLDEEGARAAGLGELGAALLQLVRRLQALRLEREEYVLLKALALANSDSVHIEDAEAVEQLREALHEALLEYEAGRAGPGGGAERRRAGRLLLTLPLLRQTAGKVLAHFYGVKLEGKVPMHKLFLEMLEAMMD

ERRγ [2] = target: T2, ERRγ (Homo sapiens, UniProt P62508); assay: Cell-based; settings: for ERRγ activity (in words): HEK293 co-transfection luciferase
T2 sequence (P62508 1-458): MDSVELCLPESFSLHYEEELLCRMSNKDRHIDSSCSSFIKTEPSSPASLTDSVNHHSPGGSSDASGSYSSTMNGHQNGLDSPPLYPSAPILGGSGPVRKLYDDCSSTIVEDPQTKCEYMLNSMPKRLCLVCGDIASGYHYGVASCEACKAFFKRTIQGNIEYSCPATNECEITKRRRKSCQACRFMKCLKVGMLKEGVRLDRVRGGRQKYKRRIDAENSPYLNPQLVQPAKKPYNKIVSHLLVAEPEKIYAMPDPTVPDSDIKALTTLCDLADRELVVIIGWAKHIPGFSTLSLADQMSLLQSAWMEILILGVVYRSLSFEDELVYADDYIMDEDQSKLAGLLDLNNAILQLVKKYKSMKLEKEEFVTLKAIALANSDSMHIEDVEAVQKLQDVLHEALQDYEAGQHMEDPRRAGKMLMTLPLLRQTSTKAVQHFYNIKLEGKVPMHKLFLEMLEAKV

[3] = system: ERR target genes PGC-1α, PGC-1β, CPT1α and PDK4; assay: Gene expression; format: cell-based, mouse; settings: C2C12 cells, 1 μM of tested compounds, 24 h
Summary of the method: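 Confluent C2C12 myoblasts (DMEM, 10% FBS, 1% L-glutamine; 2.5 million cells per well) were treated 24 h with test compound in DMSO or with DMSO vehicle, in triplicate groups. Total RNA was column-extracted and 1 μg was reverse-transcribed. Transcripts were quantified by SYBR qPCR, with samples run in duplicate. Relative expression was calculated by ΔΔCt against 36b4 as the reference gene.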

ERRβ [4] = target: T3, ERRβ (Homo sapiens, UniProt O95718); assay: Cell-based co-transfection ERR responsive luciferase reporter assay, ERRβ
T3 sequence (O95718 1-433): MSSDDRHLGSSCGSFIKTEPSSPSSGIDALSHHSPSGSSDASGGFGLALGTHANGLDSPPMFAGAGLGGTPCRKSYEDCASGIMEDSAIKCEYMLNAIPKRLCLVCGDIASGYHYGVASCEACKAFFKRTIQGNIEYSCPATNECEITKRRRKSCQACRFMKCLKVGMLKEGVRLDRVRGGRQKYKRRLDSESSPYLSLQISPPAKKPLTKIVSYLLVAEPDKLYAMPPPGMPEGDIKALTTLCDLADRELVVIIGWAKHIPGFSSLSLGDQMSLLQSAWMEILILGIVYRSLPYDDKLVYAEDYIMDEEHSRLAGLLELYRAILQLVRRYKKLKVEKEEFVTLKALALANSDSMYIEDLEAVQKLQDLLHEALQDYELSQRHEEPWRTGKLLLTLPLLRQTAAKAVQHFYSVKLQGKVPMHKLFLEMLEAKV

C2C12 cells = assay: Cell viability assay, FITC Annexin V/PI flow cytometry; format: cell-based; settings: 1 and 10 μM, 24 h
Summary of the method: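 C2C12 mouse myoblasts were kept in DMEM with 10% FBS and 1% L-glutamine. They were seeded at 2.5 million cells per well and grown 24 h to confluence. Cells were exposed 24 h to test compound in DMSO at 1 or 10 μM, with a DMSO-only control, in triplicate. Harvested cells were stained with FITC-Annexin V and propidium iodide and analysed by flow cytometry for live/dead cells.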

ERRα [5] = target: T1, ERRα; settings: cited from earlier work
ERRγ [6] = target: T2, ERRγ; settings: cited from earlier work
ERRβ [7] = target: T3, ERRβ; settings: cited from earlier work

Compound: O=C(NN=Cc1ccccc1)c1ccccc1 [Compound 10]
ERRα activity (in words) (ERRα [1]): complete loss of activity; also recorded: completely inactive
ERRγ activity (in words) (ERRγ [2]): complete loss of activity; also recorded: completely inactive

Compound: O=C(NN=Cc1ccccc1)c1ccc(Br)cc1 [Compound 21]
ERRα activity (in words) (ERRα [1]): completely lost ERRα activity; also recorded: inactive
ERRγ activity (in words) (ERRγ [2]): moderate ERRγ activity; also recorded: very weak

Compound: Cc1ccc(C(=O)N/N=C/c2ccccc2)cc1 [Compound 24, (E)-N’-Benzylidene-4-methylbenzohydrazide]
EC50 (ERRβ [4]): 162 nM
PDK4 transcription [3]: potently upregulated
mRNA levels of PGC-1α [3]: increase the mRNA levels
mRNA levels of PGC-1β [3]: increase the mRNA levels
Cell viability / signs of toxicity (C2C12 cells): No signs of toxicity; also recorded: did not show signs of toxicity

Compound: O=C(N/N=C/c1ccccc1O)c1ccccc1O [Compound 27, (E)-2-Hydroxy-N’-(2-hydroxybenzylidene)benzohydrazide]
EC50 (ERRα [1]): 378 nM
activity toward ERRα, folds higher than ERRβ (ERRα [1]; from EC50 values): ≈ 2 folds
selectivity toward ERRα over ERRγ (ERRα [1]; from EC50 values): > 4 fold
EC50 (ERRγ [2]): 1650 nM
EC50 (ERRβ [4]): 772 nM
Cell viability / signs of toxicity (C2C12 cells): No signs of toxicity; also recorded: did not show signs of toxicity

Compound: Cc1ccccc1C(=O)N/N=C/c1ccccc1O [Compound 29, (E)-N’-(2-Hydroxybenzylidene)-2-methylbenzohydrazide]
EC50 (ERRα [1]): 453 nM
EC50 (ERRγ [2]): 254 nM
EC50 (ERRβ [4]): 583 nM
Cell viability / signs of toxicity (C2C12 cells): No signs of toxicity; also recorded: did not show signs of toxicity

Compound: O=C(NN=Cc1ccccc1O)c1ccc(Cl)cc1 [Compound 31]
ERRα activity (in words) (ERRα [1]): weak activity
ERRγ activity (in words) (ERRγ [2]): weak activity

Compound: Cc1ccc(C(=O)N/N=C/c2ccccc2O)cc1 [Compound 33, (E)-N’-(2-Hydroxybenzylidene)-4-methylbenzohydrazide]
EC50 (ERRα [1]): 483 nM
EC50 (ERRγ [2]): 235 nM
EC50 (ERRβ [4]): 123 nM

Compound: COc1ccc(/C=N/NC(=O)c2ccc(Br)cc2)cc1 [Compound 35, (E)-4-Bromo-N’-(4-methoxybenzylidene)benzohydrazide]
EC50 (ERRα [1]): 540 nM
EC50 (ERRγ [2]): 398 nM
PDK4 transcription [3]: potently upregulated
mRNA levels of PGC-1α [3]: increased the mRNA levels

Compound: O=C(N/N=C/c1ccccc1O)c1ccccc1O [Compound 36]
ERRγ activity (in words) (ERRγ [2]): inactive

Compound: O=C(N/N=C/c1ccccc1[N+](=O)[O-])c1ccc([N+](=O)[O-])cc1 [Compound 38, (E)-4-Nitro-N’-(2-nitrobenzylidene)benzohydrazide]
EC50 (ERRα [1]): 646 nM
fold decrease in potency against ERRα (ERRα [1]; compared to 16): ≈ 1.5 fold
EC50 (ERRγ [2]): 260 nM

Compound: O=C(N/N=C/c1cccs1)c1ccccc1 [Compound 42, (E)-N’-(Thiophen-2-ylmethylene)benzohydrazide]
ERRα activity (in words) (ERRα [1]): weak agonistic effect
ERRγ activity (in words) (ERRγ [2]): weak agonistic effect
EC50 (ERRβ [4]): 1190 nM
activity toward ERRβ, folds higher than ERRα (ERRβ [4]; from EC50 values): 1.8 folds
PDK4 transcription [3]: potently upregulated
mRNA levels of PGC-1α [3]: increase the mRNA levels
mRNA levels of PGC-1β [3]: increase the mRNA levels
Cell viability / signs of toxicity (C2C12 cells): No signs of toxicity; also recorded: did not show signs of toxicity

Compound: CC(C)c1ccc(/C=N/NC(=O)c2ccc(O)cc2)cc1 [GSK4716 (6)]
ERRα activity (in words) (ERRα [1]): very weak activity
EC50 (ERRβ [4]; read-out: ERRβ EC50, agonism, co-transfection luciferase reporter): 280 nM
reported activity on ERRα (ERRα [5]): no observed activity
reported activity on ERRγ (ERRγ [6]): agonist
reported activity on ERRβ (ERRβ [7]): agonist

Continued, in another order:

ERRγ activity (in words) (ERRγ [2]): activity was regained
Compound: CN(C)c1ccc(C=NNC(=O)c2ccccc2)cc1 [Compound 11]
ERRα activity (in words) (ERRα [1]): no ERRα activity; also recorded: inactive

ERRα activity (in words) (ERRα [1]): completely inactive
ERRγ activity (in words) (ERRγ [2]): completely inactive
Compound: O=C(NN=Cc1ccccc1O)c1ccccc1 [Compound 13]

fold more potent toward ERRα than 14 (ERRα [1]; compared to 14): ≈ 17 fold
fold increase in potency toward ERRα compared to 15 (ERRα [1]; compared to 15): > 6 fold
selectivity toward ERRγ over ERRα (ERRγ [2]; from EC50 values): 1.6 fold
Compound: O=C(N/N=C/c1ccccc1[N+](=O)[O-])c1ccccc1 [Compound 16, (E)-N’-(2-Nitrobenzylidene)benzohydrazide]
PDK4 transcription [3]: potently upregulated
expression of CPT1α [3]: significantly increased the expression

ERRα activity (in words) (ERRα [1]): moderately potent
ERRγ activity (in words) (ERRγ [2]): moderately potent
Compound: O=C(NN=Cc1ccccc1)c1ccccc1O [Compound 19]

ERRα activity (in words) (ERRα [1]): no activity
Compound: Cc1ccccc1C(=O)NN=Cc1ccccc1 [Compound 23]

ERRα activity (in words) (ERRα [1]): completely inactive
ERRγ activity (in words) (ERRγ [2]): completely inactive
Compound: O=C(N/N=C/c1ccccc1[N+](=O)[O-])c1ccccc1 [Compound 34]

IC50 (ERRα [1]): 4580 nM
Compound: O=C(NN=Cc1ccnc2ccccc12)c1ccccc1 [Compound 46, quinolin-4-ylmethylene benzohydrazide]
